Assay results reported in the RNAGym collection of RNA variant scans (doi:10.1126/science.aae0568).
This sample holds only a part of the variants without activity.

B1: tRNA (parent)
chain: GUUCCGUUGGCGUAAUGGUAACGCGUCUCCCUCCUAAGGAGAAGACUGCGGGUUCGAGUCCCGUACGGAACG

Variants of: B1
Assay: yeast fitness relative to wild type (ratio to wild type); higher = fitter; tRNA-Arg(CCU), competitive growth, 37 C, YPD
In short: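 Genotype frequency changes were the basis for Darwinian fitness relative to wild type. The frequencies came from 100-nucleotide paired-end sequencing of gene amplicons from the start population and each end population of pooled yeast strains with tRNA-Arg(CCU) gene variants at the native locus. Competition ran in YPD at 37°C for 24 hours in six replicates, genotypes needed ≥ 100 starting reads, and estimates < 0.5 were set to 0.5.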

Row | Variant | yeast fitness
1 | GUUCCGUUGGCGUAAUGGCAAGGAGUCUCCCUCCUAAGGAGAAGACUGCGGGUUCGAGUCCCGUACGGAACG [U19C C22G C24A] | 0.72
2 | GUUCCAUCGGCGUAAUGGUAACGCGUCUCCCUCCUAAGGAGCAGUCUGCGGGUUCGAGUCGCGUACGGAACG [G6A U8C A42C A45U C61G] | ≤ 0.5
3 | GGUCCGUUGGCGUAAUGGUAACGCGUCUCCCUCCUAAGGAGAAGACUGCGGGUUCGAGUCCCGUUCGGAACG [U2G A65U] | 0.687
4 | GUUCCGUUGGCGUAAUGGUCACGCGUCUCGCUCCUAAGGAGAAGACUGCGGGUUCGAGUACCGUACGGAACG [A20C C30G C60A] | ≤ 0.5
5 | GUUCCGUUGGAGAAAUGGUAACGCGUCUCCCUCCUAAGGAGUAGACUGCAGGUUAGAGUCCCGUACGGAACG [C11A U13A A42U G50A C55A] | ≤ 0.5
6 | GUUCCAUUGGCGUAAUGGUAACGCGUCUCCCUCCUAAGAAGAAGACUGCGGCUUGGAGUCCCGUACGGAACG [G6A G39A G52C C55G] | ≤ 0.5
7 | GUUCCGUUGGCGUAAAGGUAACGUGUCUCCCUCGUAACGAGAAGACUGCGGGUUCGAGUCCCGUACGGAACG [U16A C24U C34G G38C] | ≤ 0.5
8 | GUUCCGUUGGGGUAAUGGUAACGCGUCUCCCUCCUAAGGAGAAGAAUGCGGGUUCGAGUCCCGUGCGGAACG [C11G C46A A65G] | ≤ 0.5
9 | GUUCCGUUGGCGUAAUGGUAACGCGUCUGCCUCCUAAGGAGAAGCCUGCGGAUUCGAGUCCCGUACGGAACG [C29G A45C G52A] | ≤ 0.5
10 | GUUCUGUUGGCGAAAUGGUAACGCGUCUGCAUCCUAAGGAGAAGACUGCGGGUUCGAGUCCCGUACGGAACG [C5U U13A C29G C31A] | 0.593
11 | GUUCCGUUGGCGUAAUGGUAACGCACCUGCCUCCUAAGGAGAAGACUGCGGGUUCGAGUCACGUACGGAACG [G25A U26C C29G C61A] | ≤ 0.5
12 | GUUCCGUUGGCGUAAUGGUAACACGUCUCCCUCCUAAGGAGAGGACUGCGGGUUCGAGUCCCGUACGGAACG [G23A A43G] | 0.684
13 | GUCCCGUUGGCGUAAUGGUAACGCGUCUCGCUCCUAAGGAGACGACUACGGGUUCGAGUCCCGUACGGAACG [U3C C30G A43C G48A] | ≤ 0.5
14 | GUUCCGUUGGCGUAAUGGUAACGCGUCUCCCUCCUAAGGAGAAGACUGCGGGUUCGAGUCCCGUAUGGAGCG [C66U A70G] | 0.973
15 | GCUCCGUUGGCGUAAUGGUAACGUGUCUCCCUCCUAAGGAGAAGACUGCGGGUUCGAGCCCCGUACGGAACG [U2C C24U U59C] | 0.537
16 | GUUCCGUUGGCGUAAUGGUAACGGGUUUCCCUUCUAAGGAGAAGACUGCCGGUUCGAGUCCCGUGCGAAACG [C24G C27U C33U G50C A65G G68A] | ≤ 0.5
17 | GUUCCGUUGGCGUAAUGGUCACGCGUCUACCUCCUAAGGAGAAGACUGCGCGUUCGAGUCCCGUACGGAACG [A20C C29A G51C] | ≤ 0.5
18 | GUUCCGUUGGCGUAAUGGUAACGCGUCUCCCUCCUAAGGCGAAGACUGCGGGUUCGACUCCCGUACGGAACG [A40C G58C] | 0.922
19 | GUUCCGUUGGCGUCAUGGUACCGCGUCUGCCUCCUAAGGAGAAGACUGCGGGUUCGAGUCCCGUACGGAACG [A14C A21C C29G] | ≤ 0.5

Row | Variant | yeast fitness
20 | GUUCCGUUGGCGUAAUGGUAACGCGUCUCCCUCCUAAGGCGAAGACUGGGGGUUCGAGUGCCGUACGGAACG [A40C C49G C60G] | 0.532
21 | GUUCCGUUAGCGUAAUGGUAACGCGUCUUCUUCCUAAGGAGUAGACUGCGGGUUCGAGUCCCGUACGGAACG [G9A C29U C31U A42U] | 0.615
22 | GUUCCGUUGGCGUUAUGGUAACGCGUGUCCCUCAUAAGGAGAAGACUGCGGGUUCGAGUCUCGUAGGGUACG [A14U C27G C34A C61U C66G A69U] | ≤ 0.5
23 | GUUCCGUUGGCGUAAUGGUUACGCGUCUCCCUCCUGAGGAGAAGACUGUGGGUUGGAGUCCCGUACGGAACG [A20U A36G C49U C55G] | 0.501
24 | GUUCCGUUGGUGUAAUGGUAACGCAUCUCCCUCCUAAGGAGAGGACUGCGGGUUCGAGUCCCGUACGGAACG [C11U G25A A43G] | 0.592
25 | GUUCCCUUGACGUAAGGGUAACGUGUCUCCCUCCUAAGGAGAAGACUGCCGGUUCGAGUCCCGUACGGAACG [G6C G10A U16G C24U G50C] | 0.609
26 | GUUCCGUUGGCGUAAUGGUAACGCGUCUCCCUCCUAAGGAGAAGACUGGGGGUUCGAGCCCCGUACGGAACG [C49G U59C] | 0.761
27 | GUUCCGUUGGCGUAAUGGUAACGCGUCUCCCUCCUGAGGAGAAGACUGCGGGUUCGAGUCGCGUACGGACCG [A36G C61G A70C] | 0.661
28 | GUUCCGUUGGCGUAAUGGUAAUGCGACUCCCUCCUAAGGGGAAGACUGCGGGUUCGAGUCCCGUACCGAACG [C22U U26A A40G G67C] | ≤ 0.5
29 | GUAGCAUUGGCGUAAUGGUAACGCGGCUCCCUCCUAAGGAGAAGACUGCGGGUUCGAGUCCCGUACGGAUCG [U3A C4G G6A U26G A70U] | ≤ 0.5
30 | GUUCCGUUGACGUAAUGGUAACGCGUCUCCCUCCUAAGGAGAAGACUGCGGGUUCGAGUCGCGUAUGGUACG [G10A C61G C66U A69U] | ≤ 0.5
31 | GUUCUGUUGGCGUAAUGGUAACGGGUCUCCCUCCUAUGGAGAAGACUGCGGGUUCAAGUCCCGUCCGGAACG [C5U C24G A37U G56A A65C] | ≤ 0.5
32 | GUUCCGUUGGCGUAAUGGUAACGCGUCUCACUCCUAAGGGGUAGACUGCGGGUUCGAGUCCAGUACGGAACG [C30A A40G A42U C62A] | ≤ 0.5
33 | GUUCCGUUGGCGUAAUGGUAACGCGCCUCCCCCCUAAGGAGAAGACUGCGGGUUCGAGUCCCGUAUGGAACG [U26C U32C C66U] | 0.676
34 | GUUCCGUUGGCGUAAUGGUAACGCGUCUCCGGCCUAAGGAGAAGACUGCGGGUUCGAGUCCCGUACGGAACG [C31G U32G] | 0.556
35 | GUUCCGUUGGCGUAAUGGUAUCGCGUCUGCCUCCUAAGGAGAAGACUGCGGGUUCGACUCCCGUACGGAACG [A21U C29G G58C] | 0.502
36 | GUUCCGUUCGCGAAAUCGUAACGCGUCUCCCUCCUAAGGAGAAGACUGCGGGUUCGAGUCCCGUACGGAACG [G9C U13A G17C] | ≤ 0.5
37 | GUUCCGUUGGCGUAAUGGUAACGCGUCUCCCUCCUAAGGAGAGGACUGCGGGUUCGAGUCCCAUACGGUACG [A43G G63A A69U] | 0.812
38 | GUUCCGUUGGCGUAAUGGUAACGCGUCUGCCCCCUGAGGAGAAGACUGCGGGUUCGAGUACCGUACGGAACG [C29G U32C A36G C60A] | ≤ 0.5
